Reference: ChEMBL document CHEMBL2375304, “Synthesis and anticancer activity of novel 2-pyridyl hexahyrocyclooctathieno[2,3-d]pyrimidine derivatives” (2013)

What was measured:
Format in all cases: functional
MDA-MB-468 [1] = experiment: Growth inhibition of human MDA-MB-468 cells after 48 hrs by Sulforhodamine B assay; conditions: MDA-MB-468, 48 h
Outline: (§1)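 Cells were preincubated 24 h at 37 °C, 5% CO2, and a time-zero plate was TCA-fixed. Five concentrations were made by serial dilution from a DMSO stock (400-fold the top concentration) and incubated 48 h. Adherent cells were fixed with 10% final TCA and suspension cells with 16%. Plates were stained with 0.4% SRB and read at 515 nm. GI50 is the concentration giving 50% reduction in net protein increase versus control.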

BT-549 [2] = experiment: Growth inhibition of human BT549 cells after 48 hrs by Sulforhodamine B assay; conditions: BT-549, 48 h
Outline: (§2)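 Five-concentration SRB assay using 10-fold or ½-log serial dilutions from a DMSO stock. Exposure is 48 h at 37 °C in 5% CO2 after 24 h preincubation. TCA fixation is followed by SRB staining and a reading at 515 nm. Percentage growth is computed from time-zero, control and treated absorbances. GI50 is the concentration where [(Ti−Tz)/(C−Tz)]×100 = 50, read from the plot against log concentration.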

ACHN [3] = experiment: Growth inhibition of human ACHN cells after 48 hrs by Sulforhodamine B assay; outline: as §2
OVCAR-5 [4] = experiment: Growth inhibition of human OVCAR5 cells after 48 hrs by Sulforhodamine B assay; conditions: OVCAR-5, 48 h; outline: as §1
OVCAR-3 = experiment: Growth inhibition of human OVCAR3 cells after 48 hrs by Sulforhodamine B assay; conditions: OVCAR-3, 48 h; outline: as §1
MDA-MB-435 [5] = experiment: Growth inhibition of human MDA-MB-435 cells after 48 hrs by Sulforhodamine B assay; conditions: MDA-MB-435, 48 h; outline: as §2
LOX IMVI = experiment: Growth inhibition of human LOXIMVI cells after 48 hrs by Sulforhodamine B assay; outline: as §2
HT-29 = experiment: Growth inhibition of human HT-29 cells after 48 hrs by Sulforhodamine B assay; conditions: HT-29, 48 h; outline: as §2
[6] = Growth inhibition of human HCC2998 cells after 48 hrs by Sulforhodamine B assay; conditions: HCC 2998, 48 h; outline: as §2
NCI-H322M [7] = experiment: Growth inhibition of human NCI-H322M cells after 48 hrs by Sulforhodamine B assay; outline: as §1
RPMI-8226 = experiment: Growth inhibition of human RPMI8226 cells after 48 hrs by Sulforhodamine B assay; conditions: RPMI-8226, 48 h; outline: as §1
HL-60(TB) = experiment: Growth inhibition of human HL-60(TB) cells after 48 hrs by Sulforhodamine B assay; conditions: HL-60, 48 h
Outline: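 Suspension cells pre-incubated 24 h at 37 °C, 5% CO2 before drug addition, with a time-zero plate fixed then. DMSO stocks diluted in medium with gentamicin to five concentrations (10-fold or ½-log steps); 48 h exposure. Settled cells fixed with TCA (final 16%), stained with SRB, dye dissolved in 10 mM Tris base, read at 515 nm. GI50 solved from [(Ti−Tz)/(C−Tz)]×100 = 50.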

CCRF-CEM = experiment: Growth inhibition of human CCRF-CEM cells after 48 hrs by Sulforhodamine B assay; outline: as §2
KM12 = experiment: Growth inhibition of human KM12 cells at 10^-5 M after 48 hrs by Sulforhodamine B assay relative to control; conditions: KM12, 48 h, read-out: GI
Outline: (§3)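 Single-dose screen at 10⁻⁵ M. Cells are preincubated 24 h at 37 °C in 5% CO2, then exposed to the compound, diluted from a DMSO stock into medium with gentamicin, for 48 h. Adherent cells are fixed with cold TCA (final 10%) and suspension cells with TCA (final 16%). Cells are stained with 0.4% SRB in 1% acetic acid and bound dye is read at 515 nm. Percent growth inhibition is taken against control wells and time-zero plates.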

COLO 205 = experiment: Growth inhibition of human COLO205 cells at 10^-5 M after 48 hrs by Sulforhodamine B assay relative to control; conditions: COLO 205, 48 h, read-out: GI; outline: as §3
NCI-H460 = experiment: Growth inhibition of human NCI-H460 cells at 10^-5 M after 48 hrs by Sulforhodamine B assay relative to control; conditions: NCI-H460, 48 h, read-out: GI
Outline: (§4)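 Single-dose primary screen at 10⁻⁵ M across 49 lines. Cells were plated 24 h beforehand, with a TCA-fixed time-zero plate, then exposed 48 h at 37 °C, 5% CO2. Cells were fixed with cold TCA, stained with SRB and read at 515 nm. Percent growth was calculated against time-zero and untreated-control absorbances.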

NCI-H322M [8] = experiment: Growth inhibition of human NCI-H322M cells at 10^-5 M after 48 hrs by Sulforhodamine B assay relative to control; conditions: read-out: GI; outline: as §4
MDA-MB-468 [9] = experiment: Growth inhibition of human MDA-MB-468 cells at 10^-5 M after 48 hrs by Sulforhodamine B assay relative to control; conditions: MDA-MB-468, 48 h, read-out: GI; outline: as §4
BT-549 [10] = experiment: Growth inhibition of human BT549 cells at 10^-5 M after 48 hrs by Sulforhodamine B assay relative to control; conditions: BT-549, 48 h, read-out: GI; outline: as §3
MDA-MB-231 = experiment: Growth inhibition of human MDA-MB-231 cells at 10^-5 M after 48 hrs by Sulforhodamine B assay relative to control; conditions: MDA-MB-231, 48 h, read-out: GI; outline: as §3
MCF7 = experiment: Growth inhibition of human MCF7 cells at 10^-5 M after 48 hrs by Sulforhodamine B assay relative to control; conditions: MCF7, 48 h, read-out: GI; outline: as §3
ACHN [11] = experiment: Growth inhibition of human ACHN cells at 10^-5 M after 48 hrs by Sulforhodamine B assay relative to control; conditions: read-out: GI; outline: as §3
SK-OV-3 = experiment: Growth inhibition of human SKOV3 cells at 10^-5 M after 48 hrs by Sulforhodamine B assay relative to control; conditions: SK-OV-3, 48 h, read-out: GI; outline: as §4
[12] = Growth inhibition of human NCI-ADR-RES cells at 10^-5 M after 48 hrs by Sulforhodamine B assay relative to control; conditions: read-out: GI; outline: as §4
OVCAR-5 [13] = experiment: Growth inhibition of human OVCAR5 cells at 10^-5 M after 48 hrs by Sulforhodamine B assay relative to control; conditions: OVCAR-5, 48 h, read-out: GI; outline: as §4
UACC-62 = experiment: Growth inhibition of human UACC62 cells at 10^-5 M after 48 hrs by Sulforhodamine B assay relative to control; conditions: UACC-62, 48 h, read-out: GI
Outline: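 Single-dose stage: compound tested at 10⁻⁵ M in the 49-cell-line panel. Cells grew 24 h at 37 °C, 5% CO₂ before drug addition. Drug stock was in DMSO at 400-fold, diluted in medium with gentamicin. After 48 h exposure, adherent cells were fixed with cold TCA (10% final) and stained with 0.4% SRB in 1% acetic acid. Dye was solubilized in 10 mM Tris, read at 515 nm. Growth percentage was taken relative to untreated control and time-zero plates.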

MDA-MB-435 [14] = experiment: Growth inhibition of human MDA-MB-435 cells at 10^-5 M after 48 hrs by Sulforhodamine B assay relative to control; conditions: MDA-MB-435, 48 h, read-out: GI; outline: as §3

COc1ccc(N2CCN(c3nc(-c4ccccn4)nc4sc5c(c34)CCCCCC5)CC2)cc1
GI50 (MDA-MB-468 [1]): 4.07 µM
GI50 (BT-549 [2]): 6.92 µM
GI50 (ACHN [3]): 5.13 µM
GI50 (OVCAR-5 [4]): 51.3 µM
GI50 (OVCAR-3): 8.71 µM
GI50 (MDA-MB-435 [5]): 5.5 µM
GI50 (LOX IMVI): 6.31 µM
GI50 (HT-29): 5.01 µM
GI50 [6]: 10.2 µM
GI50 (NCI-H322M [7]): 5.5 µM
GI50 (RPMI-8226): 3.72 µM
GI50 (HL-60(TB)): 4.07 µM
GI50 (CCRF-CEM): 4.37 µM

CN1CCN(c2nc(-c3ccncc3)nc3sc4c(c23)CCCCCC4)CC1
GI50 (MDA-MB-468 [1]): 5.25 µM
GI50 (BT-549 [2]): 6.31 µM
GI50 (ACHN [3]): 7.94 µM
GI50 (OVCAR-5 [4]): 10.7 µM
GI50 (OVCAR-3): 13.5 µM
GI50 (MDA-MB-435 [5]): 11.7 µM
GI50 (LOX IMVI): 8.32 µM
GI50 (HT-29): 4.79 µM
GI50 [6]: 3.89 µM
GI50 (NCI-H322M [7]): 13.2 µM
GI50 (RPMI-8226): 8.32 µM
GI50 (HL-60(TB)): 12.6 µM
GI50 (CCRF-CEM): 8.13 µM

CN1CCN(c2nc(-c3ccccn3)nc3sc4c(c23)CCCCCC4)CC1
inhibition of growth at 10 µM (KM12): 8.11%
inhibition of growth at 10 µM (COLO 205): 0.37%
inhibition of growth at 10 µM (NCI-H460): 2.79%
inhibition of growth at 10 µM (NCI-H322M [8]): 1.03%
inhibition of growth at 10 µM (MDA-MB-468 [9]): 5.4%
inhibition of growth at 10 µM (BT-549 [10]): 10.3%
inhibition of growth at 10 µM (MDA-MB-231): 6.82%
inhibition of growth at 10 µM (MCF7): 50.4%
inhibition of growth at 10 µM (ACHN [11]): 4.94%
inhibition of growth at 10 µM (SK-OV-3): -3.22%
inhibition of growth at 10 µM [12]: 22.7%
inhibition of growth at 10 µM (OVCAR-5 [13]): 2.04%
inhibition of growth at 10 µM (UACC-62): 9.41%
inhibition of growth at 10 µM (MDA-MB-435 [14]): 4.89%

c1ccc(-c2nc(N3CCOCC3)c3c4c(sc3n2)CCCCCC4)nc1
GI50 (MDA-MB-468 [1]): 4.17 µM
GI50 (BT-549 [2]): 4.37 µM
GI50 (ACHN [3]): 4.47 µM
GI50 (OVCAR-5 [4]): 10.2 µM
GI50 (OVCAR-3): 4.57 µM
GI50 (MDA-MB-435 [5]): 4.79 µM
GI50 (LOX IMVI): 5.25 µM
GI50 (HT-29): 6.03 µM
GI50 [6]: 6.92 µM
GI50 (NCI-H322M [7]): 5.5 µM
GI50 (RPMI-8226): 2.14 µM
GI50 (HL-60(TB)): 4.47 µM
GI50 (CCRF-CEM): 3.55 µM

NNc1nc(-c2ccccn2)nc2sc3c(c12)CCCCCC3
GI50 (MDA-MB-468 [1]): 3.63 µM
GI50 (BT-549 [2]): 9.77 µM
GI50 (ACHN [3]): 4.9 µM
GI50 (OVCAR-5 [4]): 8.71 µM
GI50 (OVCAR-3): 5.37 µM
GI50 (MDA-MB-435 [5]): 5.13 µM
GI50 (LOX IMVI): 6.17 µM
GI50 (HT-29): 5.5 µM
GI50 [6]: 8.32 µM
GI50 (NCI-H322M [7]): 5.37 µM
GI50 (RPMI-8226): 3.24 µM
GI50 (HL-60(TB)): 4.47 µM
GI50 (CCRF-CEM): 4.47 µM

O=c1[nH]c(-c2ccncc2)nc2sc3c(c12)CCCCCC3
GI50 (MDA-MB-468 [1]): > 100 µM
GI50 (BT-549 [2]): > 100 µM
GI50 (ACHN [3]): > 100 µM
GI50 (OVCAR-5 [4]): > 100 µM
GI50 (OVCAR-3): > 100 µM
GI50 (MDA-MB-435 [5]): > 100 µM
GI50 (LOX IMVI): > 100 µM
GI50 (HT-29): > 100 µM
GI50 [6]: > 100 µM
GI50 (NCI-H322M [7]): > 100 µM
GI50 (RPMI-8226): > 100 µM
GI50 (HL-60(TB)): > 100 µM
GI50 (CCRF-CEM): > 100 µM

O=c1[nH]c(-c2ccccn2)nc2sc3c(c12)CCCCCC3
GI50 (MDA-MB-468 [1]): 1.66 µM
GI50 (BT-549 [2]): 5.62 µM
GI50 (ACHN [3]): 5.25 µM
GI50 (OVCAR-5 [4]): 91.2 µM
GI50 (OVCAR-3): 8.51 µM
GI50 (MDA-MB-435 [5]): > 100 µM
GI50 (LOX IMVI): 1.1 µM
GI50 (HT-29): 7.76 µM
GI50 [6]: 26.3 µM
GI50 (NCI-H322M [7]): 85.1 µM
GI50 (RPMI-8226): 3.63 µM
GI50 (HL-60(TB)): 3.39 µM
GI50 (CCRF-CEM): 0.912 µM
